Measured values published in ChEMBL document CHEMBL3272340, “P-Aminobenzoic acid derivatives as inhibitors of the cell-free H2-pteroate synthesizing system of Escherichia coli” (J Med Chem, 1977).
The source made the active and inactive calls. No cut-off for these calls is given here.

Columns and labels:
Escherichia coli = assay: Antibacterial activity against Escherichia coli 273 assessed as growth inhibition at 1 mM after 22 hrs; assay type: functional, organism-based
Outline: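 PABA-requiring E. coli 273 was grown across a range of PABA concentrations with compound at 1 mM, and growth was read after 22 h of incubation.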

[1] = Competitive inhibition of Escherichia coli B H2-pteroate synthetase assessed as decrease in H2-pteroate formation using [7-14C]-PABA as substrate treated with enzyme for 10 mins prior to substrate challenge for 40 mins by Dixon plot analysis
Outline: (§1)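 Cell-free extract of E. coli B (400-600 ug protein) was preincubated 10 min at 37 °C with 0.5 umol ATP, 2 umol MgCl2, 0.5 mg ascorbate, 0.1 mmol Tris-HCl pH 8.0 and 20 nmol 2-amino-4-hydroxy-6-hydroxymethyl-7,8-dihydropteridine in 0.45 ml. [7-14C]-PABA was then added and incubation ran 40 min. The reaction was stopped with citric acid phosphate buffer pH 3.8, free PABA was ether-extracted, and aqueous radioactivity was counted.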

Escherichia coli B = assay: Competitive inhibition of Escherichia coli B H2-pteroate synthetase assessed as decrease in H2-pteroate formation using [7-14C]-PABA as substrate treated with enzyme for 10 mins prior to substrate challenge for 40 mins by radioassay method; outline: as §1
[2] = Dissociation constant, pKa of the compound; assay type: physicochemical

| Inhibition index (Escherichia coli B) | SMILES | also measured |
| --- | --- | --- |
| 55 | Nc1ccc(C(=O)CCC(=O)O)cc1 | growth inhibition (GI) (Escherichia coli): inactive; Ki [1]: 130 µM |
| 450 | COC(=O)c1ccc(N)cc1 | pKa [2]: 2.46 |
| 700 | Nc1ccc(C(=O)NCCCC(=O)O)cc1 | – |
| 260 | Nc1ccc(C(=O)NCC(=O)O)cc1 | – |
| 250 | Nc1ccc(C(=O)N[C@H](CCC(=O)O)C(=O)O)cc1 | – |
| 74 | Nc1ccc(C(=O)CC(C(=O)O)c2ccccc2)cc1 (racemic) [listing 2 of 2 here] | growth inhibition (GI) (Escherichia coli): inactive |
| 460 | CCOC(=O)CCC(=O)c1ccc(N)cc1 | – |
| 53 | NC(=O)c1ccc(N)cc1 | – |
| 480 | Nc1ccc(C(=O)CC(C(=O)O)c2ccccc2)cc1 (stereo in doubt; 25) | – |
| 550 | COC(=O)CNC(=O)c1ccc(N)cc1 | – |
| 105 | CCOC(=O)CC(=O)c1ccc(N)cc1 | – |
| 600 | CCOC(=O)c1ccc(N)cc1 [BENZOCAINE] | pKa [2]: 2.5 |
| 76 | Nc1ccc(C(=O)N[C@@H](CCC(=O)O)C(=O)O)cc1 | Ki [1]: 170 µM |

Further lines, the compound ahead of its results:

| SMILES | Inhibition index (Escherichia coli B) | also measured |
| --- | --- | --- |
| Nc1ccc(C(=O)Nc2ccccc2)cc1 | 600 | – |
| Nc1ccc(C(=O)CC(C(=O)O)c2ccccc2)cc1 (stereo in doubt; 26) | 40 | – |
| Nc1ccc(C(=O)CC(C(=O)O)c2ccccc2)cc1 (racemic) [listing 1 of 2 here] | – | Ki [1]: 150 µM |
| CN(C)C(=O)c1ccc(N)cc1 | 400 | – |
| CNC(=O)c1ccc(N)cc1 | 120 | – |
| CCC(=O)c1ccc(N)cc1 | 180 | – |
| CC(=O)c1ccc(N)cc1 | 210 | pKa [2]: 2.5 |
| Cc1ccc(N)cc1 | – | pKa [2]: 5.1 |
| Nc1ccc(C(=O)c2ccccc2)cc1 | 800 | pKa [2]: 2.24 |
| Nc1ccc(CC(=O)O)cc1 | – | pKa [2]: 3.6 |
| Nc1ccc(C(=O)NCCc2ccccc2)cc1 | 800 | – |
| CCOC(=O)CC[C@H](NC(=O)c1ccc(N)cc1)C(=O)OCC | 600 | – |
